Experiment [1] has as its system NIH3T3. In words: Cytotoxic effect on 3T3 cells. The class given is functional, cell-based. The conditions noted are these: Mus musculus. Put shortly: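 3T3 parental fibroblasts, 2 × 10^4 cells in DMEM with 10% fetal calf serum; compounds dissolved or suspended in DMF or DMSO, final solvent ≤0.5% v/v. Value is the mean of two determinations.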
The subject of experiment [2] is HFF. In words: (§1) Inhibition of EGF-induced mitogenesis in human foreskin fibroblasts. It is filed as functional, cell-based.
Experiment [3] relates to ANN-1. In words: Cytotoxic effect on v-abl transformed murine ANN-1 cells. The conditions noted are these: Mus musculus. The class given is functional, cell-based. In outline: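 Abelson virus-transformed ANN-1 murine fibroblasts expressing the gag-abl tyrosine kinase, 2 × 10^4 cells in DMEM with 10% fetal calf serum; compounds in DMF or DMSO, final solvent ≤0.5% v/v. Value is the mean of two determinations.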

Experiment [4] has as its system WiDr. In words: Cytotoxic effect on WiDr human colon cells. The class given is functional, cell-based.
The subject of experiment [5] is HFF. In words: Inhibition of PDGF-induced mitogenesis in human foreskin fibroblasts. The class given is functional, cell-based.
The subject of experiment [6] is MCF7. In words: Cytotoxic effect on MCF-7 human breast carcinoma cells. The class given is functional, cell-based.
Experiment [7] concerns HFF. Described as §1. The class given is functional, cell-based. This is another data set of the same source.
The target in experiment [8] is Epidermal growth factor receptor (Homo sapiens) (UniProt P00533). The conditions noted are these: A-431, 150 uM.
Epidermal growth factor receptor (Homo sapiens), sequence (P00533 whole entry): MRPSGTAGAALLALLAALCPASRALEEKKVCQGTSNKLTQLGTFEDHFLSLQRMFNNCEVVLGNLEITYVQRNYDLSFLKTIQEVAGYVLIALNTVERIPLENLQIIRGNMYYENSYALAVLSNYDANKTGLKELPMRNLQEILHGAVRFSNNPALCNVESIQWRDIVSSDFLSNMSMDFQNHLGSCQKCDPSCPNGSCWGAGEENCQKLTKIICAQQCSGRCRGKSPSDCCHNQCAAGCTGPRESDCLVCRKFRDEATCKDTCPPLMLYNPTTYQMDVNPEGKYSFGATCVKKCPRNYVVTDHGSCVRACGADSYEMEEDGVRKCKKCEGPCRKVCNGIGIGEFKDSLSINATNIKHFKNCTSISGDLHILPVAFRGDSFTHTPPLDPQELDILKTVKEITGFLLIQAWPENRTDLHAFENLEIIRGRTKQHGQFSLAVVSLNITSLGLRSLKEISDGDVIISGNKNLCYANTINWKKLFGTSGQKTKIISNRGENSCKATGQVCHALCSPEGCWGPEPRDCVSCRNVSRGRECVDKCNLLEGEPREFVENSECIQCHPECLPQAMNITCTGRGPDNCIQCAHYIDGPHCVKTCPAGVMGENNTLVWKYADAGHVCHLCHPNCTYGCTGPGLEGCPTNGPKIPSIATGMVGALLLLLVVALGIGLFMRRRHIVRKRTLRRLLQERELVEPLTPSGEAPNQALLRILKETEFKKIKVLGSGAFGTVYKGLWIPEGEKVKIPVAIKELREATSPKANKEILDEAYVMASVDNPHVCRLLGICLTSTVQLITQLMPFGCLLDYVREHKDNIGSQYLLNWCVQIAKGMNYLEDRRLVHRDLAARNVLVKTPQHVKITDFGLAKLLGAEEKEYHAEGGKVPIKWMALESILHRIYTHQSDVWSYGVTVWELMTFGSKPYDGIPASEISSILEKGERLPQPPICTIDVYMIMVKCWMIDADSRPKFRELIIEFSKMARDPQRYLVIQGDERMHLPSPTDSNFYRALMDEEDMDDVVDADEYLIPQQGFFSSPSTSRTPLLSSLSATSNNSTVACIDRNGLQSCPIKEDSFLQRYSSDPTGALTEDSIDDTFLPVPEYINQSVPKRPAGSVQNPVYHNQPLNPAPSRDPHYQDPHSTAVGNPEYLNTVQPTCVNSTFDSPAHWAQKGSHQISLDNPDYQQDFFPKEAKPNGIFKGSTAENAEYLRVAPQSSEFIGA

With `Oc1ccc(-c2nc3c(O)cc(O)cc3s2)cc1`, the half-inhibitory concentration (IC50) in experiment [1] came to 20 µM; in experiment [2], 7 µM; in experiment [3], 21.5 µM; in experiment [4] it was 31.2 µM; in experiment [5], 20 µM; in experiment [6], 33.3 µM. Further, half-maximal inhibition in experiment [7] (IC50) required 16 µM.
On to `Oc1cc(O)c2nc(-c3ccc(O)c(O)c3)sc2c1`, for which the IC50 in experiment [1] amounted to 47 µM; in experiment [2], 7 µM; in experiment [3], 58.5 µM; in experiment [4], 47.7 µM; in experiment [5], 68 µM; in experiment [6], 41.3 µM. The molecule also came in with an IC50 in experiment [7] of 9 µM.
Take `CC/C(=C(/CC)c1ccc(O)cc1)c1ccc(O)cc1` [DIETHYLSTILBESTROL]: the 50% inhibitory concentration (IC50) in experiment [1] came out at 2.5 µM; in experiment [3], 3 µM; in experiment [6], 5 µM.
Take `Oc1cccc(-c2nc3ccc(O)cc3s2)c1`: the IC50 in experiment [1] was 30.5 µM; in experiment [3] it was 17 µM; in experiment [4], 18.3 µM; in experiment [6] it was 2.7 µM.
For `Oc1ccc(-c2nc3cc(O)c(O)cc3s2)cc1`, in that order: 13.5 µM, 9 µM, 24.7 µM and 8.4 µM.
For `Oc1ccc(-c2nc3cc(O)ccc3s2)cc1`, in that order: 25 µM, 25.5 µM, 62.2 µM and 41.4 µM.
For `Oc1ccc2nc(-c3ccccc3)sc2c1`, in that order: 79.5 µM, 71 µM, 45.2 µM and 27.3 µM.
Regarding `O=c1c(-c2ccc(O)cc2)coc2cc(O)cc(O)c12` [GENISTEIN], the IC50 in experiment [1] turned out to be 24 µM; in experiment [3], 8 µM; in experiment [4], 27.7 µM; in experiment [6], 15.1 µM.
`Oc1ccc(-c2nc3ccc(O)cc3s2)cc1` yielded an inhibition in experiment [8] of 42%. For the same molecule, the IC50 in experiment [1] was determined as 11 µM; in experiment [2], 13 µM; in experiment [3], 13.5 µM; in experiment [4], 67.2 µM; in experiment [5], 14 µM; in experiment [6] it was 25 µM. In experiment [7], 6.5 µM corresponded to half-maximal inhibition (IC50).
Consider `O=c1c(O)c(-c2ccc(O)c(O)c2)oc2cc(O)cc(O)c12` [QUERCETIN], for which the concentration for half-maximal inhibition (IC50) turned out to be 39.5 µM in experiment [1]; 32.5 µM in experiment [3]; 40.2 µM in experiment [4]; 100 µM in experiment [5]; 24 µM in experiment [6].
Take `Oc1ccc(-c2nc3cc(O)c(O)cc3s2)cc1O`: the inhibition in experiment [8] is 38%. The IC50 in experiment [1] worked out at 56.5 µM; in experiment [3] it was 32 µM; in experiment [4] it was 34.2 µM; in experiment [6], 5.1 µM.
For the molecule `Oc1ccc(-c2nc3ccccc3s2)cc1`, the IC50 in experiment [1] was determined as 71.5 µM; in experiment [3], 77 µM; in experiment [4], 68.7 µM; in experiment [6], 27 µM.
For `Oc1ccc2nc(-c3ccc(O)c(O)c3)sc2c1`, in that order: 6 µM, 5.5 µM, 23 µM and 17.6 µM.

One may read the IC50 as the point on the concentration scale where inhibition reaches its midpoint. Read a high IC50 as weaker potency in that assay. In general, inhibition refers to the relative decrease from the control value, in per cent. Lower therefore signals a response near the control.

The values above are taken from ChEMBL document CHEMBL1127530 (J Med Chem, 1994).
